Assay results published in ChEMBL document CHEMBL1135672, “QSAR evaluation of the Ch'an Su and related bufadienolides against the colchicine-resistant primary liver carcinoma cell line PLC/PRF/5(1)” (J Med Chem, 2002).
In brackets after ≈: the same amount, converted by molar mass.

Tests used:
[1] = Inhibitory activity against the primary liver carcinoma (PLC) cell line PLC/PRF/5; format: functional, Homo sapiens
[2] = Inhibitory activity against colchicine resistant parent primary liver carcinoma (PLC) cell line PLC/PRF/5; format: functional, Homo sapiens
Method in brief: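 PLC/PRF/5 cells were precultured 24 h at 37 °C in 5% CO₂ in 96-well plates, then given colchicine at 0.5 μg/mL. Test compounds were added in dilutions of 10⁻²–10⁻⁶ μg/mL and incubated 72 h at 37 °C in 5% CO₂. Survival was read by MTT. IC50 is the μg/mL giving 50% growth inhibition of the colchicine-resistant cells.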

CC(=O)O[C@H]1CC[C@@]2(C)[C@H](CC[C@@H]3[C@@H]2CC[C@]2(C)[C@@H](c4ccc(=O)oc4)C(=O)[C@H]4O[C@@]432)C1
IC50 [1]: 2.4 µg/mL (≈ 5.45 µM) | IC50 [2]: 7.6 µg/mL (≈ 17.3 µM)

C[C@]12C=CC(=O)C=C1CCC1C2CC[C@]2(C)[C@@H](c3ccc(=O)oc3)C[C@H]3O[C@]132 (stereo partly specified)
IC50 [1]: 6.7 µg/mL (≈ 17.7 µM) | IC50 [2]: 10 µg/mL (≈ 26.4 µM)

C[C@]12CC[C@H](O)C[C@H]1CC[C@@H]1[C@@H]2CC[C@]2(C)[C@@H](c3ccc(=O)oc3)C[C@H](O)[C@]12O
IC50 [1]: 35 µg/mL (≈ 86.9 µM) | IC50 [2]: 30 µg/mL (≈ 74.5 µM)

COC(=O)C/C=C/C1=CO[C@]23CCC1[C@@]2(C)C[C@@H](OC(C)=O)[C@H]1[C@H]3CC[C@@H]2C[C@@H](OC(C)=O)CC[C@@]21C
IC50 [1]: 9.7 µg/mL (≈ 18.8 µM) | IC50 [2]: 20 µg/mL (≈ 38.9 µM)

C[C@]12CC[C@@H](O)C[C@H]1CC[C@@H]1[C@@H]2CC[C@]2(C)[C@@H](c3ccc(=O)oc3)CC[C@]12O
IC50 [1]: 0.076 µg/mL (≈ 0.197 µM) | IC50 [2]: 0.077 µg/mL (≈ 0.199 µM)

CC(=O)O[C@@H]1C[C@]2(C)[C@@H](c3ccc(=O)oc3)CC[C@]2(O)[C@@H]2CC[C@@H]3CC(=O)CC[C@]3(C)[C@H]21
IC50 [1]: 0.79 µg/mL (≈ 1.79 µM) | IC50 [2]: 5.6 µg/mL (≈ 12.7 µM)

CCOC(=O)C/C=C/C1=CO[C@]23CCC1[C@@]2(C)CC[C@H]1[C@H]3CC[C@@H]2C[C@@H](OC(C)=O)CC[C@@]21C
IC50 [1]: 6.4 µg/mL (≈ 13.6 µM) | IC50 [2]: 41 µg/mL (≈ 87.1 µM)

CCOC(=O)C/C=C/C1=CO[C@]23CCC1[C@@]2(C)CC[C@H]1[C@H]3CC[C@@H]2C[C@@H](O)CC[C@@]21C
IC50 [1]: 7.5 µg/mL (≈ 17.5 µM) | IC50 [2]: 9.5 µg/mL (≈ 22.2 µM)

C[C@]12CC[C@H](O)C[C@H]1CC[C@@H]1[C@@H]2CC[C@]2(C)[C@@H](C3=CC(=O)OC3)CC[C@]12O [DIGITOXIGENIN]
IC50 [1]: 0.00087 µg/mL (≈ 0.00232 µM) | IC50 [2]: 0.0092 µg/mL (≈ 0.0246 µM)

CC(=O)O[C@H]1[C@H]2O[C@]23[C@@H]2CC[C@@H]4C[C@@H](O)CC[C@]4(C)[C@H]2CC[C@]3(C)[C@H]1c1ccc(=O)oc1 [CINOBUFAGIN]
IC50 [1]: 0.00074 µg/mL (≈ 0.00167 µM) | IC50 [2]: 0.00092 µg/mL (≈ 0.00208 µM)

C[C@]12CC[C@H](O)C[C@H]1CC[C@H]1[C@H]3C(=O)C[C@H](c4ccc(=O)oc4)[C@@]3(C)CC[C@@H]12
IC50 [1]: 0.82 µg/mL (≈ 2.13 µM) | IC50 [2]: 12 µg/mL (≈ 31.2 µM)

C[C@]12CCC(=O)C[C@H]1CC[C@@H]1[C@@H]2CC[C@]2(C)[C@@H](c3ccc(=O)oc3)C(=O)[C@H]3O[C@@]312
IC50 [1]: 0.85 µg/mL (≈ 2.14 µM) | IC50 [2]: 5.6 µg/mL (≈ 14.1 µM)

CC(=O)O[C@H]1[C@H]2O[C@]23[C@@H]2CC[C@@H]4C[C@H](O)CC[C@]4(C)[C@H]2CC[C@]3(C)[C@H]1c1ccc(=O)oc1
IC50 [1]: 0.098 µg/mL (≈ 0.221 µM) | IC50 [2]: 0.9 µg/mL (≈ 2.03 µM)

C[C@]12C=CC(=O)C[C@H]1CCC1C2CC[C@]2(C)[C@@H](c3ccc(=O)oc3)C[C@H]3O[C@]132 (stereo partly specified)
IC50 [1]: 2.6 µg/mL (≈ 6.83 µM) | IC50 [2]: 7.8 µg/mL (≈ 20.5 µM)

C[C@]12CC[C@H](O)C[C@H]1CC[C@@H]1[C@@H]2CC[C@]2(C)[C@@H](c3ccc(=O)oc3)[C@@H](O)[C@H]3O[C@]132 [DESACETYLCINOBUFAGIN]
IC50 [1]: 0.52 µg/mL (≈ 1.3 µM) | IC50 [2]: 4.8 µg/mL (≈ 12 µM)

C[C@]12CC[C@H](O)C=C1CCC1C2CC[C@]2(C)[C@@H](c3ccc(=O)oc3)CC[C@]12O (stereo partly specified)
IC50 [1]: 0.00031 µg/mL (≈ 0.000806 µM) | IC50 [2]: 0.00032 µg/mL (≈ 0.000832 µM)

CC(=O)O[C@H]1CC[C@@]2(C)[C@H](CC[C@@H]3[C@@H]2CC[C@]2(C)[C@@H](C4=CC(=O)OC4)CC[C@]32O)C1
IC50 [1]: 0.55 µg/mL (≈ 1.32 µM) | IC50 [2]: 0.5 µg/mL (≈ 1.2 µM)

C[C@]12CC[C@H](O)C[C@@]1(O)CC[C@@H]1[C@@H]2CC[C@]2(C)[C@@H](c3ccc(=O)oc3)[C@@H](O)[C@H]3O[C@]132 [DESACETYLCINOBUFOTALIN]
IC50 [1]: 0.67 µg/mL (≈ 1.61 µM) | IC50 [2]: 0.64 µg/mL (≈ 1.54 µM)

CC(=O)O[C@H]1CC[C@@]2(C)[C@H](CC[C@@H]3[C@@H]2CC[C@]2(C)[C@@H](c4ccc(=O)oc4)CC(=O)[C@@H]32)C1
IC50 [1]: 0.55 µg/mL (≈ 1.29 µM) | IC50 [2]: 1.8 µg/mL (≈ 4.22 µM)

C[C@]12CC[C@H](O)C[C@H]1CC[C@@H]1[C@@H]2CC[C@]2(C)[C@@H](c3ccc(=O)oc3)C[C@@H]3O[C@]312
IC50 [1]: 20 µg/mL (≈ 52 µM) | IC50 [2]: 26 µg/mL (≈ 67.6 µM)

C[C@]12CC[C@H](O)C[C@@]1(O)CC[C@@H]1[C@@H]2CC[C@]2(C)[C@@H](C3=CC(=O)OC3)CC[C@]12O [PERIPLOGENIN]
IC50 [1]: 0.061 µg/mL (≈ 0.156 µM) | IC50 [2]: 0.75 µg/mL (≈ 1.92 µM)

CC(=O)O[C@H]1[C@H]2O[C@]23[C@@H]2CC[C@@H]4CC(=O)CC[C@]4(C)[C@H]2CC[C@]3(C)[C@H]1c1ccc(=O)oc1
IC50 [1]: 0.056 µg/mL (≈ 0.127 µM) | IC50 [2]: 0.77 µg/mL (≈ 1.75 µM)

CC(C)(C)OC(=O)NNC(=O)CCC(=O)O[C@H]1CC[C@@]2(C)[C@H](CC[C@@H]3[C@@H]2CC[C@]2(C)[C@@H](c4ccc(=O)oc4)CC[C@]32O)C1
IC50 [1]: 0.00062 µg/mL (≈ 0.00103 µM) | IC50 [2]: 0.0056 µg/mL (≈ 0.00932 µM)

C[C@]12CC[C@H](O)C[C@H]1CC[C@@H]1[C@@H]2CC[C@]2(C)[C@@H](c3ccc(=O)oc3)[C@@H](O)C[C@]12O [DESACETYLBUFOTALIN]
IC50 [1]: 0.00078 µg/mL (≈ 0.00194 µM) | IC50 [2]: 0.008 µg/mL (≈ 0.0199 µM)

C[C@]12CCC(=O)C=C1CCC1C2CC[C@]2(C)[C@@H](c3ccc(=O)oc3)CC[C@]12O (stereo partly specified)
IC50 [1]: 0.00019 µg/mL (≈ 0.000497 µM) | IC50 [2]: 0.82 µg/mL (≈ 2.14 µM)

CCOC(=O)C/C=C(\C=O)C1[C@@H](O)C(=O)[C@H]2[C@@H]3CC[C@@H]4C[C@@H](OC(C)=O)CC[C@]4(C)[C@H]3CC[C@]12C (stereo partly specified)
IC50 [1]: 22 µg/mL (≈ 45 µM) | IC50 [2]: 33 µg/mL (≈ 67.5 µM)

CC(=O)O[C@@H]1CC[C@]2(C)C3CC[C@]4(C)[C@@H](c5ccc(=O)oc5)C[C@@H]5O[C@@]54C3CC[C@@H]2C1 (stereo partly specified)
IC50 [1]: 4.7 µg/mL (≈ 11 µM) | IC50 [2]: 43 µg/mL (≈ 101 µM)

COC(=O)C/C=C(\C=O)C1[C@@H](O)C(=O)[C@H]2[C@@H]3CC[C@@H]4C[C@@H](O)CC[C@]4(C)[C@H]3CC[C@]12C (stereo partly specified)
IC50 [1]: 8.4 µg/mL (≈ 19.4 µM) | IC50 [2]: > 50 µg/mL

CC(=O)O[C@H]1CC[C@@]2(C)[C@H](CC[C@@H]3[C@@H]2CC[C@]2(C)[C@@H](c4ccc(=O)oc4)[C@@H](OC(C)=O)[C@H]4O[C@]342)C1
IC50 [1]: 0.04 µg/mL (≈ 0.0825 µM) | IC50 [2]: 0.092 µg/mL (≈ 0.19 µM)

CC(=O)O[C@H]1CC[C@]2(C)C3CC[C@]4(C)[C@@H](c5ccc(=O)oc5)C[C@@H]5O[C@@]54C3CC[C@@H]2C1 (stereo partly specified)
IC50 [1]: 5.9 µg/mL (≈ 13.8 µM) | IC50 [2]: 7.3 µg/mL (≈ 17.1 µM)

C[C@]12CC[C@H](O)C[C@H]1CC[C@@H]1[C@@H]2CC[C@]2(C)[C@@H](c3ccc(=O)oc3)CC(=O)[C@@H]12
IC50 [1]: 8.2 µg/mL (≈ 21.3 µM) | IC50 [2]: 12 µg/mL (≈ 31.2 µM)

CC(=O)O[C@H]1CC[C@]2(C)C3CC[C@]4(C)[C@@H](c5ccc(=O)oc5)[C@@H](O)[C@@H]5O[C@@]54C3CC[C@@H]2C1 (stereo partly specified)
IC50 [1]: 0.88 µg/mL (≈ 1.99 µM) | IC50 [2]: 1 µg/mL (≈ 2.26 µM)

CC(=O)O[C@H]1[C@H]2O[C@]23[C@@H]2CC[C@@H]4C[C@@H](OC(=O)c5cc([N+](=O)[O-])cc([N+](=O)[O-])c5)CC[C@]4(C)[C@H]2CC[C@]3(C)[C@H]1c1ccc(=O)oc1
IC50 [1]: 0.78 µg/mL (≈ 1.23 µM) | IC50 [2]: 9.6 µg/mL (≈ 15.1 µM)

C[C@]12CCC(=O)C[C@H]1CCC1C2CC[C@]2(C)[C@@H](c3ccc(=O)oc3)C[C@@H]3O[C@@]132 (stereo partly specified)
IC50 [1]: 8.7 µg/mL (≈ 22.7 µM) | IC50 [2]: 43 µg/mL (≈ 112 µM)

C[C@]12CC[C@H](O)C[C@@]1(O)CCC1C2CC[C@]2(C)[C@@H](c3ccc(=O)oc3)C[C@@H]3O[C@@]132 (stereo partly specified)
IC50 [1]: 0.52 µg/mL (≈ 1.3 µM) | IC50 [2]: 0.49 µg/mL (≈ 1.22 µM)

C[C@]12CCC(=O)C[C@H]1CC[C@@H]1[C@@H]2CC[C@]2(C)[C@@H](c3ccc(=O)oc3)CC(=O)[C@@H]12
IC50 [1]: 7 µg/mL (≈ 18.3 µM) | IC50 [2]: 10 µg/mL (≈ 26.1 µM)

C[C@]12CC[C@H]3[C@@H](CC[C@@H]4C[C@@H](O)CC[C@@]43C=O)[C@]13O[C@@H]3C[C@@H]2c1ccc(=O)oc1
IC50 [1]: 0.0089 µg/mL (≈ 0.0223 µM) | IC50 [2]: 0.075 µg/mL (≈ 0.188 µM)

C=C(C)C(=O)O[C@H]1CC[C@@]2(C)[C@H](CC[C@@H]3[C@@H]2CC[C@]2(C)[C@@H](c4ccc(=O)oc4)CC[C@]32O)C1
IC50 [1]: 0.059 µg/mL (≈ 0.13 µM) | IC50 [2]: 0.097 µg/mL (≈ 0.213 µM)

C[C@]12CC[C@H](O)C[C@H]1CC[C@@H]1[C@@H]2CC[C@]2(C)[C@@H](c3ccc(=O)oc3)CC[C@]12O [BUFALIN]
IC50 [1]: 0.00028 µg/mL (≈ 0.000724 µM) | IC50 [2]: 0.00028 µg/mL (≈ 0.000724 µM)

C[C@]12CC[C@@H](O)C[C@H]1CC[C@@H]1[C@@H]2CC[C@]2(C)[C@@H](c3ccc(=O)oc3)C[C@@H]3O[C@]312
IC50 [1]: 4.7 µg/mL (≈ 12.2 µM) | IC50 [2]: 6.4 µg/mL (≈ 16.6 µM)

CC(=O)O[C@H]1CC[C@@]2(C)[C@H](CC[C@@H]3[C@@H]2[C@H](O)C(=O)[C@]2(C)[C@@H](c4ccc(=O)oc4)CC[C@]32O)C1
IC50 [1]: 0.87 µg/mL (≈ 1.9 µM) | IC50 [2]: 6.8 µg/mL (≈ 14.8 µM)

C[C@]12CC[C@H](O)C[C@@]1(O)CC[C@@H]1[C@@H]2CC[C@]2(C)[C@@H](c3ccc(=O)oc3)CC[C@]12O [TELOCINOBUFAGIN]
IC50 [1]: 0.000345 µg/mL (≈ 0.000857 µM) | IC50 [2]: 0.0026 µg/mL (≈ 0.00646 µM)

C[C@]12CC[C@H](OC(=O)CCCCCCC(=O)O)C[C@H]1CC[C@@H]1[C@@H]2CC[C@]2(C)[C@@H](C3=CC(=O)OC3)CC[C@]12O
IC50 [1]: 5.2 µg/mL (≈ 9.8 µM) | IC50 [2]: 8.6 µg/mL (≈ 16.2 µM)
